Test results from ChEMBL document CHEMBL4020842, “Discovery of N1-(4-((7-Cyclopentyl-6-(dimethylcarbamoyl)-7 H-pyrrolo[2,3- d]pyrimidin-2-yl)amino)phenyl)- N8-hydroxyoctanediamide as a Novel Inhibitor Targeting Cyclin-dependent Kinase 4/9 (CDK4/9) and Histone Deacetlyase1 (HDAC1) against Malignant Cancer” (J Med Chem, 2018).
Calls of active or inactive are those of the source. The rule behind the calls is not given here.

Experiments:
[1] = target: Cyclin-dependent kinase 1/cyclin B1 (Homo sapiens) (UniProt P06493+P14635); assay: Inhibition of recombinant human full length C-terminal 6His-tagged CDK1/N-terminal GST-tagged Cyclin-B co-expressed in baculovirus infected sf21 cells at 1 uM using histone H1 substrate in presence of [gamma33P]ATP after 10 mins by scintillation counting method relative to control
[2] = system: HepG2; assay: Induction of apoptosis in human HepG2 cells assessed as late apoptotic cells at 5 uM after 48 hrs by annexin V-FITC/propidium iodide staining based flow cytometry (reference value: 0.64%); type: functional
[3] = target: T1, Histone deacetylase 1 (Homo sapiens, UniProt Q13547); assay: Inhibition of HDAC1 in human A549 cells assessed as increase in acetylated histone-H3 level at 0.1 to 1 uM after 24 hrs by immunofluorescence assay; type: cell-based
[4] = system: MDA-MB-231; assay: Induction of apoptosis in human MDA-MB-231 cells assessed as live cells at 1 uM after 48 hrs by annexin V-FITC/propidium iodide staining based flow cytometry (reference value: 98.1%); type: functional
[5] = system: MDA-MB-231; assay: Induction of apoptosis in human MDA-MB-231 cells assessed as late apoptotic cells at 5 uM after 48 hrs by annexin V-FITC/propidium iodide staining based flow cytometry (reference value: 1.53%); type: functional
[6] = system: HepG2; assay: Induction of apoptosis in human HepG2 cells assessed as necrotic cells at 5 uM after 48 hrs by annexin V-FITC/propidium iodide staining based flow cytometry (reference value: 2.32%); type: functional
[7] = system: HepG2; assay: Induction of apoptosis in human HepG2 cells assessed as late apoptotic cells at 10 uM after 48 hrs by annexin V-FITC/propidium iodide staining based flow cytometry (reference value: 0.64%); type: functional
[8] = system: NCI-H460; assay: Downregulation of CDK4 protein expression in human NCI-H460 cells after 48 hrs by Western blot method; type: functional, cell-based
How it was run: (§1)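 Treated cells were lysed and CDK4 and cyclin D1 protein levels were assessed by Western blot.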

[9] = system: Hep 3B2; assay: Induction of apoptosis in human Hep3B cells assessed as late apoptotic cells at 5 uM after 48 hrs by annexin V-FITC/propidium iodide staining based flow cytometry (reference value: 5.25%); type: functional
[10] = Tmax in Sprague-Dawley rat at 20 mg/kg, po administered as single dose by HPLC analysis; type: ADME, organism-based; settings: in vivo
[11] = system: NCI-H460; assay: Induction of apoptosis in human NCI-H460 cells assessed as necrotic cells at 1 uM after 48 hrs by annexin V-FITC/propidium iodide staining based flow cytometry (reference value: 1.34%); type: functional
[12] = system: HepG2; assay: Induction of apoptosis in human HepG2 cells assessed as reduction in Bcl2 protein expression after 48 hrs by Western blot method; type: functional, cell-based
How it was run: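 Cells were treated with or without test agent, alongside a control, for 48h. They were then lysed and analysed by Western blot for Bcl-2 protein and cleaved caspase 3.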

[13] = system: MDA-MB-231; assay: Induction of apoptosis in human MDA-MB-231 cells assessed as late apoptotic cells at 1 uM after 48 hrs by annexin V-FITC/propidium iodide staining based flow cytometry (reference value: 1.53%); type: functional
[14] = system: MDA-MB-231; assay: Induction of apoptosis in human MDA-MB-231 cells after 48 hrs by annexin V-FITC/propidium iodide staining based flow cytometry; type: functional, cell-based
[15] = target: T1, Histone deacetylase 1; assay: Inhibition of HDAC1 in human NCI-H460 cells assessed as increase in acetylated-histone H3 level at 1 to 5 uM after 48 hrs by Western blot method; type: cell-based
[16] = system: T47D; assay: Induction of apoptosis in human T47D cells assessed as live cells at 5 uM after 48 hrs by annexin V-FITC/propidium iodide staining based flow cytometry (reference value: 85.3%); type: functional
[17] = Lipophilicity, log D of the compound at pH 7.4 by HPLC based shake flask method; type: physicochemical; settings: buffer
[18] = target: LIM domain kinase 1 (Homo sapiens, UniProt P53667); assay: Inhibition of recombinant human N-terminal His6-tagged LIMK1 (285 to 638 residues) expressed in baculovirus infected sf21 cells
[19] = system: NCI-H460; assay: Induction of apoptosis in human NCI-H460 cells after 48 hrs by annexin V-FITC/propidium iodide staining based flow cytometry; type: functional, cell-based
[20] = system: Hep 3B2; assay: Induction of apoptosis in human Hep3B cells assessed as late apoptotic cells at 1 uM after 48 hrs by annexin V-FITC/propidium iodide staining based flow cytometry (reference value: 5.25%); type: functional
[21] = system: NCI-H460; assay: Cell cycle arrest in human NCI-H460 cells assessed as accumulation at G2 phase at 2.5 to 10 uM after 24 hrs by propidium iodide staining based flow cytometry; type: functional
How it was run: (§2)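 Cells were exposed for 24 h to a range of concentrations (625 nM, 2.5 and 10 µM), with DMSO vehicle as control. They were then stained with propidium iodide and analysed by flow cytometry to obtain the percentages of cells in G0/G1, S and G2 phases.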

[22] = target: T1, Histone deacetylase 1; assay: Inhibition of HDAC1 in human A549 cells assessed as increase in acetylated-histone H3 level at 1 to 5 uM after 48 hrs by Western blot method; type: cell-based
[23] = system: MDA-MB-231; assay: Downregulation of Cyclin-D1 protein expression in human MDA-MB-231 cells after 48 hrs by Western blot method; type: functional, cell-based; how it was run: as §1
[24] = target: T1, Histone deacetylase 1; assay: Inhibition of HDAC1 in human HepG2 cells assessed as increase in p53 phosphorylation at Ser15 residue at 1 to 5 uM after 48 hrs by Western blot method; type: cell-based
[25] = system: NCI-H460; assay: Induction of apoptosis in human NCI-H460 cells assessed as early apoptotic cells at 10 uM after 48 hrs by annexin V-FITC/propidium iodide staining based flow cytometry (reference value: 0.11%); type: functional
[26] = system: MDA-MB-468; assay: Cytotoxicity against human MDA-MB-468 cells assessed as reduction in cell viability after 72 hrs by CCK8 assay; type: functional, cell-based; settings: MDA-MB-468, 72 h
[27] = system: A549; assay: Induction of apoptosis in human A549 cells after 48 hrs by annexin V-FITC/propidium iodide staining based flow cytometry; type: functional, cell-based
[28] = system: HepG2; assay: Induction of apoptosis in human HepG2 cells assessed as live cells at 5 uM after 48 hrs by annexin V-FITC/propidium iodide staining based flow cytometry (reference value: 96.7%); type: functional
[29] = AUC (0 to infinity) in Sprague-Dawley rat at 20 mg/kg, ip administered as single dose by HPLC analysis; type: ADME, organism-based; set-up: dose 20 mg/kg, time infinity, route intraperitoneal; settings: in vivo
[30] = system: Hep 3B2; assay: Cell cycle arrest in human Hep3B cells assessed as accumulation at G2 phase at 2.5 to 10 uM after 24 hrs by propidium iodide staining based flow cytometry; type: functional; how it was run: as §2
[31] = system: A549; assay: Cytotoxicity against human A549 cells assessed as reduction in cell viability after 72 hrs by CCK8 assay; type: functional, cell-based; settings: A549, 72 h
[32] = Cmax in Sprague-Dawley rat at 20 mg/kg, po administered as single dose by HPLC analysis; type: ADME, organism-based; set-up: dose 20 mg/kg, route oral; settings: in vivo
[33] = system: HepG2; assay: Induction of apoptosis in human HepG2 cells assessed as early apoptotic cells at 5 uM after 48 hrs by annexin V-FITC/propidium iodide staining based flow cytometry (reference value: 0.3%); type: functional
[34] = system: T47D; assay: Downregulation of Cyclin-D1 protein expression in human T47D cells after 48 hrs by Western blot method; type: functional, cell-based; how it was run: as §1

T1 sequence (Q13547 whole entry): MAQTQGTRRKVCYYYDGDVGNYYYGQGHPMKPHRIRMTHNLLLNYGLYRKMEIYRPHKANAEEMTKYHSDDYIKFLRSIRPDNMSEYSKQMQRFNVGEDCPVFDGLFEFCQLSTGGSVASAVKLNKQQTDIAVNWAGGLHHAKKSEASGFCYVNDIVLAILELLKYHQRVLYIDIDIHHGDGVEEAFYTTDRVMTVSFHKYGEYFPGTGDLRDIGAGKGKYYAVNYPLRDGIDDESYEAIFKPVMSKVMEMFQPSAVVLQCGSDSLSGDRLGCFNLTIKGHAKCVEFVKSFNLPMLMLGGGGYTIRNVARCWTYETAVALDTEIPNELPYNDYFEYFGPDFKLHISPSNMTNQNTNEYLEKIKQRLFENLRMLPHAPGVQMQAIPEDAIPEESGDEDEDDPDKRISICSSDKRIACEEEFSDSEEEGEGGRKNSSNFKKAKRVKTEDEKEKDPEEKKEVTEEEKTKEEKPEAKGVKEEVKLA
Sequence of Cyclin-dependent kinase 1/cyclin B1 (Homo sapiens) (P06493 whole entry, looked up): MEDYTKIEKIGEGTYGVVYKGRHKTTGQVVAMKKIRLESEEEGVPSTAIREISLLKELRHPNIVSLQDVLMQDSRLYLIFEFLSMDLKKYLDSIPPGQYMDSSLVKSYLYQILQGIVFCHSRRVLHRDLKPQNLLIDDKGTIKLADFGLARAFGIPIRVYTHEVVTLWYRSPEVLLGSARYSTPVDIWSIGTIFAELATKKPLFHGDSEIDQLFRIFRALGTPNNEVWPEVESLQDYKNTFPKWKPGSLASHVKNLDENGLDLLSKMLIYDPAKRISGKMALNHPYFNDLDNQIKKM
Sequence of Cyclin-dependent kinase 1/cyclin B1 (Homo sapiens) (P14635 whole entry, looked up): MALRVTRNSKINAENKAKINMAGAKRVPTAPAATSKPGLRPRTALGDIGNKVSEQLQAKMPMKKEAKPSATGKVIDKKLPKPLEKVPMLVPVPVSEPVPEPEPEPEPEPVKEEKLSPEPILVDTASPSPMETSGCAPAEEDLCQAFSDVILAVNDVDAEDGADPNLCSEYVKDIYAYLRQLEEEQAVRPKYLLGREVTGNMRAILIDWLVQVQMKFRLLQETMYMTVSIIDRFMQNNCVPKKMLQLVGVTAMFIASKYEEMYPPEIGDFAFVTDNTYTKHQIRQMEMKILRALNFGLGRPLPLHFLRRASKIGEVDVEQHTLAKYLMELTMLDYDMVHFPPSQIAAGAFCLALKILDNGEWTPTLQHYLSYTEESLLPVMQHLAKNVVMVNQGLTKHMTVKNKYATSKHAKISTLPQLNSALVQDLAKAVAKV
Sequence of LIM domain kinase 1 (P53667 whole entry, the tested form may be a part): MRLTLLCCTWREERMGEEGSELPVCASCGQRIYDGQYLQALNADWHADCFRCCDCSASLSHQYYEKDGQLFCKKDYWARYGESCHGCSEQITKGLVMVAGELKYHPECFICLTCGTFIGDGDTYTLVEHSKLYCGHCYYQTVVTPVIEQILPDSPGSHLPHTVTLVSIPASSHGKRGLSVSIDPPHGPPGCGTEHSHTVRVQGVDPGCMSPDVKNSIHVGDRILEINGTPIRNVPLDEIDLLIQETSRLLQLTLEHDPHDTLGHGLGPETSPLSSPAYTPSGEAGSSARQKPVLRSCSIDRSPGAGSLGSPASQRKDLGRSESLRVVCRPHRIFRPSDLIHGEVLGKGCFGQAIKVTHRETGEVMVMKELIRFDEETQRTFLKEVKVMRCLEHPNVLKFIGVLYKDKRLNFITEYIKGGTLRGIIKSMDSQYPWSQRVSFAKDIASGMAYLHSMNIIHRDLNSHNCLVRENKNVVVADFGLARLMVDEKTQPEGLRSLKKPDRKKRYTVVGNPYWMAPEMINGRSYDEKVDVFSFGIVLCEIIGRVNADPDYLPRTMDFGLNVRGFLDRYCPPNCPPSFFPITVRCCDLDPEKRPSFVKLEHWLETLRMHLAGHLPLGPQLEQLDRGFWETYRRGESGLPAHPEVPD

- inhibition [1]: 55%
- inhibition [3]: Active
- Tmax [10]: 1.8 h
- inhibition [15]: Active
- logD [17]: 2.02
- IC50 [18]: 44 nM
- inhibition [22]: Active
- inhibition [24]: Active
- AUC(0-inf) [29]: 2130 ng·h/mL
- Cmax [32]: 137 ng/mL
SMILES: CN(C)C(=O)c1cc2cnc(Nc3ccc(NC(=O)CCCCCCC(=O)NO)cc3)nc2n1C1CCCC1
- Activity [2]: 11.1%
- Activity [4]: 95.6%
- Activity [5]: 5.76%
- Activity [6]: 6.13%
- Activity [7]: 11.7%
- Activity [8]: Dose-dependent effect
- Activity [9]: 10.4%
- Activity [11]: 1.25%
- Activity [12]: Active
- Activity [13]: 1.97%
- Activity [14]: Dose-dependent effect
- Activity [16]: 76.5%
- Activity [19]: Dose-dependent effect
- Activity [20]: 7.09%
- Activity [21]: Active
- Activity [23]: Dose-dependent effect
- Activity [25]: 3.95%
- IC50 [26]: 1820 nM
- Activity [27]: Dose-dependent effect
- Activity [28]: 76.4%
- Activity [30]: Active
- IC50 [31]: 1330 nM
- Activity [33]: 7.31%
- Activity [34]: Dose-dependent effect
